Compound activity deposited in PubChem by several laboratories.
Platelet DG rel = modulates dense granule release in human platelets. 300,000 tested, 0.22% active. human platelet-rich plasma, SFLLRN dense granule ATP release, luminescence. inhibition, %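 (compounds screened at 7.5 µM in platelet-rich plasma)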;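 active = mean replicate score, as percent of positive control, at or above 50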
Myeloid diff MLP = compounds promoting myeloid differentiation; ER-HoxA9 myeloid progenitors, lysozyme-GFP differentiation, flow cytometry; calls only at 10 µM; 360,000 tested, 1% active; AID 624256;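 active = normalized GFP-positive differentiation at or above the plate's own cutoff, the solvent-only control mean plus 3 SD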;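 also: cells exposed to compound for four days before flow analysis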
VLA-4 inh = inhibition in a human VLA-4 binding assay; 330,000 tested, 0.2% active; AID 2557; inhibition, % (about 7 µM as worked out from the volumes in the protocol); P13612; VLA-4 expressing cells, ligand binding flow cytometry; in the data active = inhibition above about 50%
Target sequence (P13612 whole entry, looked up): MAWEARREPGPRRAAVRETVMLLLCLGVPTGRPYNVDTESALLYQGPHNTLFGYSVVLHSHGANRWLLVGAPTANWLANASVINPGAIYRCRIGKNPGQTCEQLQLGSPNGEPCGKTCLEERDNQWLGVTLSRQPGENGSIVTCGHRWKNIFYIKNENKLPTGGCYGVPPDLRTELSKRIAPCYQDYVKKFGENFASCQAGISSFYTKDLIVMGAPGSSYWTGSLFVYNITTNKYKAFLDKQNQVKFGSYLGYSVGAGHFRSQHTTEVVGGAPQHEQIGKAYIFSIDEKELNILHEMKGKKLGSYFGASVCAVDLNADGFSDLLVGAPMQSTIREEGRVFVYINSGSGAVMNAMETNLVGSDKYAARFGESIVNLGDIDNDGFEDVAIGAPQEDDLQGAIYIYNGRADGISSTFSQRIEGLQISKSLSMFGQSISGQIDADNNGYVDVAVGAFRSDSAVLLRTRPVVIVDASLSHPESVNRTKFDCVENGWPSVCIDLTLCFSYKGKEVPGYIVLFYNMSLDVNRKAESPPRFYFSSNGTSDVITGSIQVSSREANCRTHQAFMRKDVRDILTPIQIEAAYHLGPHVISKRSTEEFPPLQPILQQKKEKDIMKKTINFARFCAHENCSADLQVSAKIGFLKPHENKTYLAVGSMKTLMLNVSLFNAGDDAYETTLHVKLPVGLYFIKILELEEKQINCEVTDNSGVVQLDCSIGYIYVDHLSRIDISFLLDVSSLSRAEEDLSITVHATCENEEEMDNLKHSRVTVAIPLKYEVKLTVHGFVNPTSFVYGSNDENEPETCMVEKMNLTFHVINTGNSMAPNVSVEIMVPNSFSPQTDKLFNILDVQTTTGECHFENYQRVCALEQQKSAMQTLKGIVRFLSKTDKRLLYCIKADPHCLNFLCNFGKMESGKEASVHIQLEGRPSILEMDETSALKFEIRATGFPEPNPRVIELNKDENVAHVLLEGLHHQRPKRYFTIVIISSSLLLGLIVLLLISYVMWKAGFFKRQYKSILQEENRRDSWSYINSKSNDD
SENP1 FRET inh = blocks the human SENP1 SUMO protease catalytic domain. Q9P0U3. recombinant SENP1 catalytic domain, CyPet-SUMO1-YPet FRET cleavage. inhibition, % at 10 µM. 360,000 tested, 0.21% active;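 active = inhibition at least 30% at 10 µM, raw YFP signal under a set limit, fluorescence ratio 0.5 to 1.5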;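 also: 0% = enzyme with DMSO and 100% = no enzyme wells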
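system = hSENP1 catalytic domain, recombinant | reagent = SFCypet-SUMO1-SFYpet substrate at 25 nM | doses = one dose per compound, 10 µM, 0.5% DMSO | incubation = enzyme reaction for 50 min at room temperature, dark | measured by = FRET, CFP and YFP emission | controls = no-enzyme low, enzyme-DMSO high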
Myeloid diff = compounds promoting myeloid differentiation | 2,300 tested, 2% active | shares compounds with Myeloid diff MLP | calls only | ER-HoxA9 myeloid progenitors, GFP/Mac1 double-positive flow | AID 651706;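 active = share of green or green-and-red cells above 9 and 9% in run 1 or 4 and 3% in run 2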
GFP autofluor = counter-screen for myeloid differentiation promoters: compound fluorescence | shares compounds with Myeloid diff MLP | ER-HoxA9 myeloid progenitors, no estrogen, GFP autofluorescence flow cytometry; vehicle wells 0%, positive control 100% | fluorescence response, % (concentration not given with the values) | 2,300 tested, 7.4% active;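 active = over 5% cells positive for green fluorescent reporter, or over 2% positive for both it and APC stain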;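 also: range taken on the double positive population between DMSO and positive control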
* hit, by the source's call; ! = not active in a repeat. Sampled rows, rich in hits. Any-hit rate of the full collection: about 1.5%.

For Cc1cc(N2CCN(c3nc4ccccc4s3)CC2)n2ncnc2n1 the results were Platelet DG rel -6, Myeloid diff MLP inactive, VLA-4 inh 1, SENP1 FRET inh 1, Myeloid diff inactive and GFP autofluor 1.
CCOc1ccc(-c2n[nH]c(=S)c3ccccc23)cc1 was read as Platelet DG rel 3, Myeloid diff MLP inactive, VLA-4 inh -9 and SENP1 FRET inh 1.
For Cc1cc(C(=O)C(C)OC(=O)c2ccc(NC(=O)CC#N)cc2)c(C)n1-c1ccc(OC(F)F)cc1 (stereo not given) the results were Myeloid diff MLP active, VLA-4 inh 1, SENP1 FRET inh -25, Myeloid diff inactive and GFP autofluor 18*.
Screening COc1ccc(Cc2nc3ccc(C(=O)NC(C)C)cc3o2)cc1 returned Platelet DG rel -8, Myeloid diff MLP inactive, VLA-4 inh -5, SENP1 FRET inh 1, Myeloid diff inactive and GFP autofluor 0.
Cc1nc(SC(C)C(=O)NCC2CCCO2)c2cc(-c3ccccc3)sc2n1 (stereo not given) was read as Platelet DG rel -7, Myeloid diff MLP active, VLA-4 inh 3, SENP1 FRET inh -13, Myeloid diff inactive and GFP autofluor 39*.
For CCOc1ccc(NS(=O)(=O)c2ccc(NC(=S)NC(=O)CC(C)C)cc2)cc1 the results were Platelet DG rel -9, Myeloid diff MLP inactive, VLA-4 inh 14, SENP1 FRET inh 0, Myeloid diff inactive and GFP autofluor 2.
For O=C(Cn1cccc1C(=O)c1ccccc1)NCc1cccs1 the results were Platelet DG rel -2, Myeloid diff MLP inactive, VLA-4 inh 14, SENP1 FRET inh 0, Myeloid diff inactive and GFP autofluor 0.
`CCNc1ccc(S(=O)(=O)N(C)C)cc1NCC(=O)Nc1ccccc1F` gave Platelet DG rel -11, Myeloid diff MLP inactive, VLA-4 inh -3 and SENP1 FRET inh -34.
`Cc1ccc(C(C(=O)NC2CCCCC2)N(Cc2cccnc2)C(=O)C2COc3ccccc3O2)o1` (stereo not given) gave Platelet DG rel -12, Myeloid diff MLP active, VLA-4 inh 24, SENP1 FRET inh 2, Myeloid diff inactive and GFP autofluor 1.
COC(=O)C1=CN(c2ccc(Oc3ccccc3)cc2)C(N)=C(C#N)C1c1ccccc1 (stereo not given) was read as Myeloid diff MLP inactive and SENP1 FRET inh -10.
`CCOC(=O)C1=C(C)OC(=Cc2ccccc2)C1=O` gave Myeloid diff MLP inactive and SENP1 FRET inh -5.
`CC(=O)Nc1ccc(S(=O)(=O)NC2(C(F)(F)F)N=C(c3ccccc3)NC2=O)cc1` (stereo not given) gave Platelet DG rel -8, Myeloid diff MLP inactive, VLA-4 inh 0, SENP1 FRET inh 0, Myeloid diff inactive and GFP autofluor 0.
For CCOC(=O)/C=C1\SCC(=O)N1CC(=O)NC1CCCCC1 the results were Platelet DG rel 10, Myeloid diff MLP active, VLA-4 inh 2, SENP1 FRET inh 1, Myeloid diff inactive and GFP autofluor 0.
For O=C(COC(=O)C1CC(=O)N(CCc2ccccc2)C1)c1ccc[nH]1 (stereo not given) the results were Myeloid diff MLP inactive, VLA-4 inh -2 and SENP1 FRET inh -1.
For CCCCn1c(N)c(N(CC(C)C)C(=O)c2cc(-c3ccncc3)nc3ccccc23)c(=O)[nH]c1=O the results were Platelet DG rel -2, Myeloid diff MLP active, VLA-4 inh -3, SENP1 FRET inh -14, Myeloid diff inactive and GFP autofluor 3.
`Cc1cccnc1NC(=O)c1ccc([N+](=O)[O-])o1` gave Platelet DG rel 9, Myeloid diff MLP inactive, VLA-4 inh 0 and SENP1 FRET inh -30.
Cc1[nH]n(-c2ccccc2)c(=O)c1C(=O)c1ccccc1 was read as Platelet DG rel -10, Myeloid diff MLP inactive, VLA-4 inh -3 and SENP1 FRET inh 0.
Cc1cc(C)cc(C(=O)/C=C2\NC(=O)CS2)c1 was read as Platelet DG rel 0, Myeloid diff MLP inactive, VLA-4 inh 1, SENP1 FRET inh 3, Myeloid diff inactive and GFP autofluor 0.
For C=CCNC(=O)C1CCC(=O)N1S(=O)(=O)c1ccc(C)cc1 (stereo not given) the results were Platelet DG rel 3, Myeloid diff MLP inactive, VLA-4 inh 5 and SENP1 FRET inh 2.
CN(C)c1ccc(C=NN2C(=O)CSC2=S)c(Cl)c1 was read as Myeloid diff MLP active, SENP1 FRET inh -34, Myeloid diff inactive and GFP autofluor 0.
Cc1ccc(C(=O)Nc2cccc(C(=O)N/N=C/c3ccc(O)cc3)c2)cc1 was read as Platelet DG rel -2, Myeloid diff MLP active, VLA-4 inh -3, SENP1 FRET inh 2, Myeloid diff inactive and GFP autofluor 1.
COc1ccc(OC)c(-n2c(O)cnc2Nc2nc(C)cc(C)n2)c1 was read as Platelet DG rel -8, Myeloid diff MLP inactive, VLA-4 inh 7, SENP1 FRET inh 0, Myeloid diff inactive and GFP autofluor 0.
`CN(c1nc2ccccc2nc1Cl)S(=O)(=O)c1ccccc1` gave Platelet DG rel -3, Myeloid diff MLP inactive, VLA-4 inh 4 and SENP1 FRET inh -9.
CCOc1ccc(CCN2C(=O)C(=O)N([C@@H](Cc3ccccc3)CN3CCC[C@H]3CN3C(=O)C(=O)NC[C@@H]3CC(C)C)C[C@@H]2Cc2ccc(O)cc2)cc1 was read as Myeloid diff MLP inactive, SENP1 FRET inh 2, Myeloid diff inactive and GFP autofluor 0.
Screening COc1ccc(OCC(=O)Nc2ccc(S(=O)(=O)Nc3cc(C)nc(C)n3)cc2)cc1 returned Platelet DG rel 0, Myeloid diff MLP inactive, VLA-4 inh 18 and SENP1 FRET inh 0.
For Cc1cccc(C)c1-n1nnnc1C(C)(C)N1CCN(N=O)CC1 the results were Platelet DG rel 1, Myeloid diff MLP inactive, VLA-4 inh -1 and SENP1 FRET inh 2.
For O=C(c1ccc(S(=O)(=O)N2CCCCC2)cc1)N1CCN(CCN2C(=O)c3cccc4cccc(c34)C2=O)CC1 the results were Platelet DG rel 1, Myeloid diff MLP active, VLA-4 inh -6, SENP1 FRET inh 2, Myeloid diff inactive and GFP autofluor 0.
For O=C(COc1nsnc1N1CCOCC1)Nc1ccc(Cl)cc1 the results were Platelet DG rel 8, Myeloid diff MLP inactive, VLA-4 inh 3 and SENP1 FRET inh -1.
`N#CC(c1ccc(Cl)cc1)c1cccc(Cl)n1` (stereo not given) gave Platelet DG rel 5, Myeloid diff MLP inactive, VLA-4 inh 12 and SENP1 FRET inh 0.
Cc1onc(-c2ccccc2)c1C(=O)NC(=S)NNC(=O)c1ccc(O)cc1O was read as Platelet DG rel 1, VLA-4 inh 17 and SENP1 FRET inh 1.
COc1ccc(NS(=O)(=O)c2cccc(C(=O)NNC(=O)CNC(=O)c3cccc(C)c3)c2)cc1 was read as Platelet DG rel 11, Myeloid diff MLP inactive, VLA-4 inh 4 and SENP1 FRET inh 1.
